# Measured values reported in ChEMBL document CHEMBL1208772, “Design, synthesis, and structure-activity relationship study of conformationally constrained analogs of indole-3-carboxamides as novel CB1 cannabinoid receptor agonists” (Bioorg Med Chem Lett, 2010).
# Tests used:
# [1] = Aqueous solubility of the compound at citrate buffer of pH 5; type: physicochemical
# [2] = Aqueous solubility of the compound at phosphate buffer solution of pH 6.7; type: physicochemical
# Cannabinoid receptor 1 [3] = biological target: T1, Cannabinoid receptor 1 (Homo sapiens, UniProt P21554); experiment: Agonist activity at human cannabinoid CB1 receptor expressed in CHO cells after 5 hrs by luciferase reporter gene assay; type: functional, cell-based
# T1 sequence (P21554 whole entry): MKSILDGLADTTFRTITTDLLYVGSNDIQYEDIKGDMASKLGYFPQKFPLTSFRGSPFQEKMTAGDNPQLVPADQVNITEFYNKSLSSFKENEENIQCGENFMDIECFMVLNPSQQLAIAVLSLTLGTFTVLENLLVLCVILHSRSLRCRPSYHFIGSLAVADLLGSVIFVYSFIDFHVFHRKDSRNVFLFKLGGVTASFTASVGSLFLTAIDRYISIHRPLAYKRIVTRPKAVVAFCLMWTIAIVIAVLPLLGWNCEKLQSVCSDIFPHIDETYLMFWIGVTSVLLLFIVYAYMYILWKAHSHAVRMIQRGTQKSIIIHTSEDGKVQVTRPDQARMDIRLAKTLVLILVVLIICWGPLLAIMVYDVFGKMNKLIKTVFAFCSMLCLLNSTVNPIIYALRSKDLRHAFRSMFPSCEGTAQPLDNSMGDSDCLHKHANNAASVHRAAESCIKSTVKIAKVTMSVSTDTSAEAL
# How it was run: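 Functional agonism was tested in CHO cells doubly transfected with human CB1 and a luciferase reporter gene. Potency is reported as pEC50, the mean of three experiments.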
# Cannabinoid receptor 2 = Cannabinoid receptor 2 (Homo sapiens, UniProt P34972); experiment: Displacement of [3H]CP-55940 from human cannabinoid CB2 receptor expressed in insect Sf9 cells
# Chain of Cannabinoid receptor 2 (P34972 whole entry): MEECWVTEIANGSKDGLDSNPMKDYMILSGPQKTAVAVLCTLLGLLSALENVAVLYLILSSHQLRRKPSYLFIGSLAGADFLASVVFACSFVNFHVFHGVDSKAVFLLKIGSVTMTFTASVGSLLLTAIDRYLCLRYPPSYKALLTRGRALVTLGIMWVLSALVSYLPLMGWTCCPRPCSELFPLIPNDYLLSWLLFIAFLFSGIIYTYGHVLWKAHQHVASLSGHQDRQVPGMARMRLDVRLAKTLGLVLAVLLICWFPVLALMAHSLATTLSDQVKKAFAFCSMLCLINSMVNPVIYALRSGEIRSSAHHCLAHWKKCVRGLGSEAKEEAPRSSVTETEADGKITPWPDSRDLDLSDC
# How it was run: (§1)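 Affinity at CB1 and CB2 came from radioligand competition binding with [3H]CP 55,940 and is reported as pKi.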
# Cannabinoid receptor 1 [4] = biological target: T1, Cannabinoid receptor 1; experiment: Displacement of [3H]CP-55940 from human cannabinoid CB1 receptor expressed in insect Sf9 cells; how it was run: as §1
# [5] = Aqueous solubility of the compound at citrate buffer of pH 4.9; type: physicochemical
# How it was run: (§2)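 MSF solubility of the HCl salt was measured in citrate buffer (nominal pH 5) and in PBS (nominal pH 7.4). The final pH of each solution was recorded and reported alongside the solubility in mg/L.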
# [6] = Aqueous solubility of the compound at phosphate buffer solution of pH 7; type: physicochemical; how it was run: as §2
# [7] = Volume of distribution at steady state in ICR mouse at 0.5 umol/kg, iv; type: ADME, organism-based; conditions: in vivo, read-out: Vdss
# How it was run: (§3)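 ICR mice received a single iv dose in saline vehicle. Brain and plasma levels were measured with terminal sampling under CO2. Plasma Cmax was taken at t = 0.05 h. Brain exposure was given as Cmax, tmax and AUC over 0–1 h, plus a brain:plasma Cmax ratio from the same study.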
# [8] = Clearance in ICR mouse at 0.5 umol/kg, iv; type: ADME, organism-based; conditions: in vivo; how it was run: as §3
# [9] = Elimination half life in ICR mouse at 0.5 umol/kg, iv; type: ADME, organism-based; conditions: in vivo, read-out: beta t1/2 (converted); how it was run: as §3
# [10] = Tmax in ICR mouse brain at 0.5 umol/kg, iv; type: ADME, organism-based; how it was run: as §3
# [11] = Cmax in ICR mouse plasma at 0.5 umol/kg, iv after 0.05 hrs; type: ADME, organism-based; design: dose 0.5 umol/kg, route intravenous; how it was run: as §3
# [12] = Intrinsic clearance in mouse liver microsomes; type: ADME, Microsome
# Mus musculus = experiment: Antinociceptive activity against Freund's complete adjuvant-induced […] pain in iv dosed mouse assessed as increase in tail flick latency by tail flick test; type: functional
# Brain = experiment: AUC (0 to 1 hr) in ICR mouse brain at 0.5 umol/kg, iv; type: ADME, organism-based; design: dose 0.5 umol/kg, time < 1 hr, route intravenous; conditions: in vivo; how it was run: as §3
# [13] = AUC in ICR mouse plasma at 0.5 umol/kg, iv; type: ADME; how it was run: as §3
# [14] = Cmax in ICR mouse brain at 0.5 umol/kg, iv; type: ADME, organism-based; design: dose 0.5 umol/kg, route intravenous; how it was run: as §3
# [15] = Ratio of Cmax in brain to plasma in ICR mouse brain at 0.5 umol/kg, iv; type: ADME; conditions: brain and plasma; how it was run: as §3
smiles,measurement,setting,value
CCN1CCN(C(=O)c2cn(CC3CCCCC3)c3c(OC)cccc23)CC1,solubility,[1],3400 µg/mL
same,solubility,[2],216 µg/mL
same,EC50,Cannabinoid receptor 1 [3],158 nM
C[C@H]1CN(C(=O)c2cn3c4c(cccc24)OC[C@H]3C2CCCCC2)CCN1,EC50,Cannabinoid receptor 1 [3],501 nM
CCN1CCN(C(=O)c2cn3c4c(cccc24)OC[C@H]3C2CCCCC2)CC1,Ki,Cannabinoid receptor 2,3.98 nM
same,Ki,Cannabinoid receptor 1 [4],12.6 nM
C[C@@H]1CN(C(=O)c2cn3c4c(cccc24)OC[C@H]3C2CCCCC2)C[C@H](C)N1,EC50,Cannabinoid receptor 1 [3],126 nM
CCN1CCN(C(=O)c2cn3c4c(cccc24)OCC3C2CCCCC2)CC1 (configuration not stated),EC50,Cannabinoid receptor 1 [3],31.6 nM
CCN1[C@H](C)CN(C(=O)c2cn(CC3CCCCC3)c3c(OC)cccc23)C[C@@H]1C,EC50,Cannabinoid receptor 1 [3],10 nM
C[C@@H]1CN(C)C[C@H](C)N1C(=O)c1cn2c3c(cccc13)OC[C@H]2C1CCCCC1,EC50,Cannabinoid receptor 1 [3],63.1 nM
CCN1CCN(C(=O)c2cn3c4c(cccc24)OC[C@@H]3C2CCCCC2)CC1,EC50,Cannabinoid receptor 1 [3],> 10000 nM
same,solubility,[5],> 4000 µg/mL
same,solubility,[6],308 µg/mL
C[C@H]1CN(C(=O)c2cn3c4c(cccc24)OC[C@H]3C2CCCCC2)CCN1C,Ki,Cannabinoid receptor 2,0.398 nM
same,Vd,[7],2.6 L/kg
same,clearance,[8],134 mL/min/kg
same,half-life,[9],13.8 min
same,Ki,Cannabinoid receptor 1 [4],2 nM
same,Tmax,[10],10.2 min
same,Cmax,[11],51.5 ng/mL
same,microsomal CLint,[12],> 180 µL/min/mg
same,ED50,Mus musculus,0.19 µmol/kg
same,AUC,Brain,44.6 ng·h/g
same,AUC,[13],23.7 ng·h/mL
same,Cmax,[14],76.2 ng/g
same,Kp,[15],1.48
CCN1CCN(C(=O)c2cn3c4c(cccc24)CCC3C2CCCCC2)CC1 (configuration not stated),EC50,Cannabinoid receptor 1 [3],25.1 nM
same,solubility,[5],3510 µg/mL
same,solubility,[6],114 µg/mL
C[C@@H]1CNC[C@H](C)N1C(=O)c1cn2c3c(cccc13)OC[C@H]2C1CCCCC1,EC50,Cannabinoid receptor 1 [3],794 nM
COc1cccc2c(C(=O)N3C[C@@H](C)N(C)[C@@H](C)C3)cn(CC3CCCCC3)c12,EC50,Cannabinoid receptor 1 [3],25.1 nM
O=C(c1cn2c3c(cccc13)OC[C@H]2C1CCCCC1)N1CCNCC1,EC50,Cannabinoid receptor 1 [3],3980 nM
